From PubChem
HTRA1 inhibitor: inhibitors of human serine peptidase HTRA1; Q92743; recombinant HTRA1, FP-rhodamine activity-based probe, fluorescence polarization; inhibition, % at 5.96 µM; 340,000 tested, 0.5% active; in the data active = inhibition above about 36%;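 also: 0% = enzyme with DMSO and 100% = wells lacking enzyme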
mABHD4 FP: ABHD4 (mouse) inhibition, primary FP screen | Q8VD66 | purified mABHD4, FP-Rh probe fluorescence polarization | inhibition, % at 8.92 µM | 370,000 tested, 0.54% active;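 active = inhibition exceeding the mean over every tested compound plus 3 SD, cut at about 30% in these data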;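 also: 0% = plate median of compound wells and 100% = S159A mutant with DMSO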
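Assay system: wild-type mouse ABHD4 protein; compound: single nominal dose of 8.92 µM, 0.89% DMSO final; schedule: 45 min + 60 min at 25 °C; measured by: FP readout, ex 525 nm / em 598 nm; evaluation: % inhibition of FP-Rh probe binding versus controls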
TCR CD3 inh: human TCR-CD3 binding inhibition; 360,000 tested, 0.37% active; inhibition, % at 9.4 µM; TAMRA-labeled TCR probe fluorescence, biochemical; in the data active = inhibition above about 19%;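 also: recombinant mutant TCR 2C K166C tagged with TAMRA read by polarization; 0% = receptor in buffer alone and 100% = receptor with positive control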
rCAG binder: binds r(CAG) RNA repeats. r(CAG) RNA repeat, TO-PRO-1 dye displacement fluorescence. inhibition, % at 3 µM. 370,000 tested, 1.3% active;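 active = inhibition above the plate cutoff, the mean of all test compounds on that plate plus 3 SD, cut at about 35% in these data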;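 also: 0% = DMSO alone and 100% = 100 µM mitoxantrone as full dye displacement; higher means more dye released from RNA so lower well fluorescence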
SIAE primary: blocks human sialic acid acetylesterase; Q9HAT2; SIAE FP-Rh probe binding, fluorescence polarization; inhibition, % at 9.66 µM; 370,000 tested, 0.69% active; AID 1053197;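 active = inhibition above a cutoff: mean of compounds within the control limits plus 3 SD of those, cut at about 17% in these data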;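 also: 0% = plate median of compound wells and 100% = probe without SIAE protein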
Target sequence (Q9HAT2 whole entry, looked up): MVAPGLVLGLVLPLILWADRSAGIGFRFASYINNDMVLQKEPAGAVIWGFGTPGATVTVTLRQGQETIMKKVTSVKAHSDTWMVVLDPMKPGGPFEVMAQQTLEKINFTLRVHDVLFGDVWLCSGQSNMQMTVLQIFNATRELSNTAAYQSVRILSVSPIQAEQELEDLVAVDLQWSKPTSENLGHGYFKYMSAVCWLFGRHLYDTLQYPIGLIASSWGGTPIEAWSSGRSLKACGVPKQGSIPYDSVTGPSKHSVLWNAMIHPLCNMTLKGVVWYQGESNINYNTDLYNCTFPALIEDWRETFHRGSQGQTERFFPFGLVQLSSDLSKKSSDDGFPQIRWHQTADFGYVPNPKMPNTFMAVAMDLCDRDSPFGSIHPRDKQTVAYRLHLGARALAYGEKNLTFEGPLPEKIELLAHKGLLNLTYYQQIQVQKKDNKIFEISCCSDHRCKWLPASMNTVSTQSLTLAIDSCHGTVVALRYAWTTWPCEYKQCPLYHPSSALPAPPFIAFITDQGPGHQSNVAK
rCAG bind conf: r(CAG) RNA repeat binding, confirmation | shares compounds with rCAG binder | TO-PRO-1 dye displacement fluorescence | inhibition, % at 3 µM | 4,300 tested, 70% active | AID 652065;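 active = inhibition above a per-plate cutoff, the mean inhibition of sample wells plus 3 SD, cut at about 35% in these data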;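 also: loss of TO-PRO-1 fluorescence as compound displaces dye from 1x1 AA loop RNA; 0% = DMSO only wells and 100% = 100 µM mitoxantrone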
dCAG dye counter: disrupts DNA CAG TO-PRO-1 complex, flagging rCAG hits; shares compounds with rCAG binder; d(CAG) DNA oligo TO-PRO-1 dye displacement, fluorescence; inhibition, % at 3 µM; 4,300 tested, 94% active; AID 652068;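 active = inhibition above its plate's cutoff, the mean test-well inhibition plus 3 SD, cut at about 4.8% in these data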;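 also: 0% = DNA dye mix with DMSO and 100% = 100 µM mitoxantrone; hits displace the dye from DNA and so lower well fluorescence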
dCAG dye DR: disrupts DNA CAG TO-PRO-1 complex in dose response; 250 tested, 20% active; IC50, µM; DNA CAG/GTC duplex TO-PRO-1 dye displacement fluorescence; shares compounds with rCAG binder; AID 686960; in the data active = IC50 below about 10 µM
* hit, by the source's call; i = inactive; nt = no result shown. A selection: hits, their analogues and other compounds. The true share with any hit is near 2.5%.

SMILES	HTRA1 inhibitor	mABHD4 FP	TCR CD3 inh	rCAG binder	SIAE primary	rCAG bind conf	dCAG dye counter	others
O=C(Nc1ccc(S(=O)(=O)Nc2cnc3ccccc3n2)cc1)c1ccc(F)cc1	-28	-3	-6	31	-5	nt	nt
CCc1cc(C(=O)O)c(NC(=O)/C=C/c2ccc(OC)c(OC)c2)s1	-2	6	-5	56*	-24	40*	9.9*
CO/N=C/c1ccc(Oc2ccc([N+](=O)[O-])cc2[N+](=O)[O-])c(OC)c1	-4	-3	8	1	1	nt	nt
C[C@H]1CCC/C=C/[C@@H]2C[C@H](O)C[C@H]2[C@H](O)[C@H](S(=O)c2ccc(O)cc2)CC(=O)O1 (stereo partly specified)	-1	-14	-8	7	7	nt	nt
Cc1ccc([C@@H]2[C@@H]3C(=O)N(c4ccccc4)C(=O)[C@@H]3[C@]3(C)C(=O)N(Cc4ccc(-c5ccccc5)cc4)CC(=O)N23)o1	-18	0	0	11	-15	nt	nt
CC1=C(C)C(=O)C(N2CCOCC2)=CC1=O	1	12	13	-1	-2	nt	nt
O=C(/C=C/c1ccc(O)c(O)c1)OC(Cc1ccc(O)c(O)c1)C(=O)O (stereo unspecified)	9	28	4	2	7	nt	nt
COc1ccc(Br)cc1/C=N/NC(=O)c1cccnc1	1	-4	-2	-1	15	nt	nt
COc1ccc(OC)c(C2C(C(=O)c3ccc(C)o3)=C(O)C(=O)N2c2cc(C)on2)c1 (stereo unspecified)	3	11	-7	7	1	nt	nt
COc1ccc(S(=O)(=O)Nc2cc3c(C(C)=O)c(C)oc3c3ccccc23)cc1	-8	-4	11	4	-4	nt	nt
O=C(Nn1c(O)c(C=C2N=c3ccccc3=N2)sc1=S)c1ccccc1Cl	1	-3	7	63*	-10	33	11*
Cc1ccc(NC(=O)c2cccc(Oc3ccc([N+](=O)[O-])cc3)c2)c(C(=O)O)c1	-79	-64	-4	85*	-26	74*	38*
Cc1c(/C=C(\CC(=O)O)c2nc3ccccc3s2)cc(C#N)n1C	-2	1	-4	10	-2	nt	nt
CCCCCC/C(C)=C1/SC(=S)NC1=O	-36	-12	-7	28	-2	nt	nt
Oc1c(C(c2ccccn2)N2CCC(Cc3ccccc3)CC2)cc(Cl)c2cccnc12 (stereo unspecified)	nt	14	3	1	12	nt	nt
CCc1cc(C(=O)NCC(c2cccs2)N2CCOCC2)sc1C (stereo unspecified)	3	-2	-5	-1	7	nt	nt
O=C(O)CN1C(=O)/C(=C/c2ccc(SCc3ccccc3)o2)SC1=S	-6	6	2	41*	-10	59*	31*
COC(=O)c1c(NC(=O)/C=C/C(=O)O)sc(C)c1-c1ccc(C)c(C)c1	-2	-2	3	37*	-1	36*	9.1*
NC(=O)c1ccsc1NC(=O)CSc1n[nH]c(N)n1	nt	4	7	5	-1	nt	nt
CCCOc1cccc(C2C(C(=O)c3ccc(C)o3)=C(O)C(=O)N2c2nc(C)c(C(C)=O)s2)c1 (stereo unspecified)	-17	-5	-11	36*	-15	57*	18*	dCAG dye DR=i
O=C(O)Cn1cc(/C=N/Nc2ccc([N+](=O)[O-])cn2)c2ccccc21	7	7	-12	37*	-3	27	7.5*
O=S(=O)(Nc1nc2ccccc2nc1Nc1ccc2c(c1)OCCO2)c1cccs1	33	25	0	91*	-7	83*	51*
CCOC(=O)c1c(NC(=O)/C=C/C(=O)O)sc(C)c1-c1ccc(C)c(C)c1	-24	-1	-4	53*	5	53*	17*
CCCc1[nH]nc2c1C(c1ccc(OC)c(Cn3nnc4ccccc43)c1)C(C#N)=C(N)O2 (stereo unspecified)	-3	nt	nt	nt	nt	nt	nt
CC1CCCN(C(=O)c2cccc(S(=O)(=O)Nc3cc(C(F)(F)F)ccc3Cl)c2)C1 (stereo unspecified)	-12	-1	1	62*	-3	60*	27*
SMILES	HTRA1 inhibitor	mABHD4 FP	TCR CD3 inh	rCAG binder	SIAE primary	rCAG bind conf	dCAG dye counter	others
CCOC(=O)c1c(NS(C)(=O)=O)sc2c1CCC(C)C2 (stereo unspecified)	-4	-19	-1	48*	-8	18	8.0*
CC(C)c1cc(C(=O)NNC(=S)NCc2ccco2)c(O)c(C(C)C)c1	26	-3	15	65*	7	58*	24*
CCOC(=O)C1CCCN(C(=O)CCNS(=O)(=O)c2ccc3c(c2)CCC(=O)N3)C1 (stereo unspecified)	6	8	1	0	1	nt	nt
COc1ccc(NS(=O)(=O)c2cc([N+](=O)[O-])ccc2N/N=C\c2c(C)[nH]c3ccccc23)cc1	18	6	-5	7	6	nt	nt
COc1cc(CNCc2ccncc2)ccc1OCC(N)=O	-1	-3	3	0	3	nt	nt
CCOC(=O)COc1ccc(Br)cc1/C=C\c1[nH]c(=O)[nH]c(=O)c1[N+](=O)[O-]	-10	-11	2	84*	-7	43*	10*
Cc1cccc(C(=O)Nc2scc(-c3ccc(Br)cc3)c2C(=O)O)c1	-15	-9	-2	6	12	nt	nt
O=C(NC(Cc1ccccc1)C(=O)O)/C(=C\c1ccco1)NC(=O)c1ccc(Br)cc1 (stereo unspecified)	0	3	11	37*	-6	34	8.2*
COc1ccccc1N1CCN(Cc2ccc(OC)c(OC)c2OC)CC1	2	1	-8	-2	12	nt	nt
COc1cc(C(=O)NCCNC(=O)c2ccco2)cc(OC)c1OC	14	-2	-2	46*	-8	43*	13*
Cc1ccc(S(=O)(=O)N2[C@@H](c3ccc(F)cc3)C(C(=O)O)=CC[C@H]2c2ccc3c(c2)OCO3)cc1	-11	12	-2	53*	-2	51*	17*
CC(C)=CCC/C(C)=C/Cc1c(O)ccc(C(=O)/C=C/c2ccc(O)cc2)c1O	-21	-42	1	68*	-27	39*	24*
O=C(O)CSc1cc(C(=O)c2ccccc2O)cn2c(=O)c3c4c(sc3nc12)CCCC4	-20	-15	-1	47*	-18	85*	61*
CC1(C(=O)NS(=O)(=O)c2cccc(Cl)c2)CCN1C(=O)Cc1ccc(-c2ccccc2)cc1 (stereo unspecified)	nt	2	-6	74*	1	68*	29*
O=C(Nc1ccc(Cl)cc1)Nc1ccccc1NS(=O)(=O)c1cccs1	-10	-35	-1	43*	-8	39*	10*
O=C(O)c1cnn(-c2nc(-c3cccc(F)c3)cs2)c1C(F)(F)F	-2	4	7	5	-1	nt	nt
CCn1cc(C(=O)NCCN(C)C)c(=O)c2cc(F)c(N3CCN(C)CC3)cc21	1	-6	-7	-4	4	nt	nt
O=C1NC(c2ccc(-c3ccccc3[N+](=O)[O-])o2)C(C(=O)c2ccccc2)C(O)(C(F)(F)F)N1 (stereo unspecified)	-4	6	5	53*	-3	1	0
Nc1ccc(N=Nc2ccccc2)c2ccccc12	7	6	5	3	8	nt	nt
